# Data from ChEMBL document CHEMBL2417509, “Synthesis and biological evaluation of prodigiosene conjugates of porphyrin, estrone and 4-hydroxytamoxifen” (2013).
# Columns and labels:
# Assay type in all cases: functional
# [1] = test system: RXF 393; assay: Cytotoxicity against human RXF393 cells after 2 days by sulforhodamine B assay; details: RXF 393, 48 h
# Summary of the method: (§1)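 NCI60 multi-dose screen, 59 human tumour lines available. Cells exposed to compound across a 5-log mol/L concentration range for 2 days, then fixed and stained with sulphorhodamine B, optical density read. Growth inhibition calculated against time-zero control and untreated cells. GI50 derived from the dose series, average of two replicates.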
# [2] = test system: HT-29; assay: Cytotoxicity against human HT-29 cells after 2 days by sulforhodamine B assay; details: HT-29, 48 h; summary of the method: as §1
# [3] = test system: RPMI-8226; assay: Cytotoxicity against human RPMI8226 cells after 2 days by sulforhodamine B assay; details: RPMI-8226, 48 h; summary of the method: as §1
# [4] = test system: Malme-3M; assay: Cytotoxicity against human MALME-3M cells after 2 days by sulforhodamine B assay; details: 48 h; summary of the method: as §1
# [5] = test system: CAKI-1; assay: Cytotoxicity against human CAKI-1 cells after 2 days by sulforhodamine B assay; details: CAKI-1, 48 h; summary of the method: as §1
# [6] = test system: SW-620; assay: Cytotoxicity against human SW620 cells after 2 days by sulforhodamine B assay; details: SW-620, 48 h
# Summary of the method: (§2)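 NCI DTP NCI60 multi-dose screen (59 human tumour lines available). Cells exposed to compound over a 5-log mol/L concentration range for 2 days, then fixed and stained with sulphorhodamine B, with optical density read. Growth inhibition calculated relative to time-zero cells and untreated cells, giving GI50 (half-maximal growth inhibition concentration). Average of two replicates.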
# [7] = test system: HOP-92; assay: Cytotoxicity against human HOP92 cells after 2 days by sulforhodamine B assay; details: HOP-92, 48 h; summary of the method: as §1
# [8] = Cytotoxicity against human NCI-ADR-RES cells after 2 days by sulforhodamine B assay; details: 48 h; summary of the method: as §1
# [9] = test system: TK-10; assay: Cytotoxicity against human TK10 cells after 2 days by sulforhodamine B assay; details: TK-10, 48 h; summary of the method: as §2
# [10] = test system: PC-3; assay: Cytotoxicity against human PC3 cells after 2 days by sulforhodamine B assay; details: PC-3, 48 h; summary of the method: as §1
# [11] = test system: SNB-75; assay: Cytotoxicity against human SNB75 cells after 2 days by sulforhodamine B assay; details: SNB-75, 48 h; summary of the method: as §2
# [12] = test system: COLO 205; assay: Cytotoxicity against human COLO205 cells after 2 days by sulforhodamine B assay; details: COLO 205, 48 h; summary of the method: as §1
# [13] = test system: MDA-MB-231; assay: Cytotoxicity against human MDA-MB-231 cells after 2 days by sulforhodamine B assay; details: MDA-MB-231, 48 h; summary of the method: as §1
# [14] = test system: A549; assay: Cytotoxicity against human A549/ATCC cells after 2 days by sulforhodamine B assay; details: A549, 48 h; summary of the method: as §1
# [15] = Cytotoxicity against human Hs578T cells after 2 days by sulforhodamine B assay; details: Hs-578T, 48 h; summary of the method: as §1
# [16] = test system: MOLT-4; assay: Cytotoxicity against human MOLT4 cells after 2 days by sulforhodamine B assay; details: MOLT-4, 48 h; summary of the method: as §1
# [17] = test system: IGROV-1; assay: Cytotoxicity against human IGROV1 cells after 2 days by sulforhodamine B assay; details: IGROV-1, 48 h; summary of the method: as §1
# [18] = test system: U-251; assay: Cytotoxicity against human U251 cells after 2 days by sulforhodamine B assay; details: U-251, 48 h; summary of the method: as §2
# [19] = test system: A498; assay: Cytotoxicity against human A498 cells after 2 days by sulforhodamine B assay; details: A498, 48 h; summary of the method: as §1
# [20] = test system: SNB-19; assay: Cytotoxicity against human SNB19 cells after 2 days by sulforhodamine B assay; details: SNB-19, 48 h; summary of the method: as §2
# [21] = test system: NCI-H522; assay: Cytotoxicity against human NCI-H522 cells after 2 days by sulforhodamine B assay; details: NCI-H522, 48 h; summary of the method: as §1
# [22] = test system: T47D; assay: Cytotoxicity against human T47D cells after 2 days by sulforhodamine B assay; details: 48 h; summary of the method: as §2
# [23] = test system: MDA-MB-468; assay: Cytotoxicity against human MDA-MB-468 cells after 2 days by sulforhodamine B assay; details: MDA-MB-468, 48 h; summary of the method: as §1
# [24] = test system: 786-0; assay: Cytotoxicity against human 786-0 cells after 2 days by sulforhodamine B assay; details: 786-0, 48 h; summary of the method: as §1
# [25] = test system: SF-268; assay: Cytotoxicity against human SF268 cells after 2 days by sulforhodamine B assay; details: SF-268, 48 h; summary of the method: as §1
# [26] = test system: DU-145; assay: Cytotoxicity against human DU145 cells after 2 days by sulforhodamine B assay; details: DU-145, 48 h; summary of the method: as §1
# [27] = test system: SF-539; assay: Cytotoxicity against human SF539 cells after 2 days by sulforhodamine B assay; details: SF-539, 48 h; summary of the method: as §1
# [28] = test system: HCC 2998; assay: Cytotoxicity against human HCC2998 cells after 2 days by sulforhodamine B assay; details: HCC 2998, 48 h; summary of the method: as §1
# [29] = test system: ACHN; assay: Cytotoxicity against human ACHN cells after 2 days by sulforhodamine B assay; details: 48 h; summary of the method: as §1
# [30] = read-out: LC50 (the source's name)
compound,measurement,setting,value
CCC(=C(c1ccc(OCCN(C)C)cc1)c1ccc(OC(=O)CCCCC(=O)C2=C(C)/C(=C/c3[nH]c(-c4ccc[nH]4)cc3OC)N=C2C)cc1)c1ccccc1,GI50,[1],3.89 µM
same,LC50 (concentration killing 50% of cells),[1],44.7 µM
same,TGI,[1],17.8 µM
same,GI50,[2],3.02 µM
same,LC50,[2],74.1 µM
same,TGI,[2],14.8 µM
same,GI50,[3],3.16 µM
same,LC50 (concentration killing 50% of cells present at time zero),[3],> 100 µM
same,TGI,[3],19 µM
same,GI50,[4],9.33 µM
same,LC50,[4],> 100 µM
same,TGI,[4],34.7 µM
same,GI50,[5],6.31 µM
same,LC50 (concentration killing 50% of the cells present at time zero),[5],> 100 µM
same,TGI,[5],36.3 µM
same,GI50,[6],3.16 µM
same,LC50 (concentration killing 50% of cells),[6],34.7 µM
same,TGI,[6],11.5 µM
same,GI50,[7],1.12 µM
same,TGI,[7],6.31 µM
same,CC50,[7]; [30],47.9 µM
same,GI50,[8],12.6 µM
same,TGI,[8],46.8 µM
same,CC50,[8]; [30],> 100 µM
same,GI50,[9],12.9 µM
same,LC50,[9],50.1 µM
same,TGI,[9],25.1 µM
same,GI50,[10],4.57 µM
same,LC50 (concentration killing 50% of cells),[10],58.9 µM
same,TGI,[10],20.4 µM
same,GI50,[11],5.25 µM
same,LC50 (concentration killing 50% of starting cells),[11],44.7 µM
same,TGI,[11],18.2 µM
same,GI50,[12],10.7 µM
same,LC50 (concentration killing 50% of cells),[12],50.1 µM
same,TGI,[12],22.9 µM
same,GI50,[13],2 µM
same,LC50,[13],33.9 µM
same,TGI,[13],11.5 µM
same,GI50,[14],3.89 µM
same,LC50 (concentration giving 50% net cell kill),[14],50.1 µM
same,TGI,[14],15.8 µM
same,GI50,[15],5.01 µM
same,TGI,[15],47.9 µM
same,CC50,[15]; [30],> 100 µM
same,GI50,[16],1.74 µM
same,TGI,[16],25.1 µM
same,CC50,[16]; [30],> 100 µM
same,GI50,[17],13.2 µM
same,LC50,[17],> 100 µM
same,TGI,[17],45.7 µM
same,GI50,[18],7.76 µM
same,LC50,[18],> 100 µM
same,TGI,[18],30.2 µM
same,GI50,[19],12.9 µM
same,LC50,[19],53.7 µM
same,TGI,[19],26.3 µM
same,GI50,[20],8.13 µM
same,TGI,[20],23.4 µM
same,CC50,[20]; [30],56.2 µM
same,GI50,[21],3.55 µM
same,LC50,[21],43.6 µM
same,TGI,[21],14.4 µM
same,GI50,[22],1.38 µM
same,LC50 (concentration killing 50% of cells),[22],39.8 µM
same,TGI,[22],6.03 µM
same,GI50,[23],2.45 µM
same,LC50,[23],41.7 µM
same,TGI,[23],14.8 µM
same,GI50,[24],4.79 µM
same,LC50 (concentration killing 50% of cells),[24],52.5 µM
same,TGI,[24],19 µM
same,GI50,[25],7.76 µM
same,LC50 (concentration killing 50% of cells),[25],> 100 µM
same,TGI,[25],30.2 µM
same,GI50,[26],7.76 µM
same,LC50 (concentration killing 50% of starting cells),[26],50.1 µM
same,TGI,[26],20.9 µM
same,GI50,[27],12.9 µM
same,LC50,[27],58.9 µM
same,TGI,[27],27.5 µM
same,GI50,[28],13.2 µM
same,LC50 (50% lethal concentration),[28],53.7 µM
same,TGI,[28],26.9 µM
same,GI50,[29],4.79 µM
same,LC50 (concentration killing 50% of cells),[29],77.6 µM
same,TGI,[29],22.9 µM
